{
  "source": "BindingDB's records for doi:10.1021/jm701562x",
  "about": "(Johannes Gutenberg University, 2008)",
  "key": {"[1]": {"target": "Gamma-aminobutyric acid receptor subunit alpha-2 (Rattus norvegicus, UniProt P23576)", "sequence (P23576 whole entry)": "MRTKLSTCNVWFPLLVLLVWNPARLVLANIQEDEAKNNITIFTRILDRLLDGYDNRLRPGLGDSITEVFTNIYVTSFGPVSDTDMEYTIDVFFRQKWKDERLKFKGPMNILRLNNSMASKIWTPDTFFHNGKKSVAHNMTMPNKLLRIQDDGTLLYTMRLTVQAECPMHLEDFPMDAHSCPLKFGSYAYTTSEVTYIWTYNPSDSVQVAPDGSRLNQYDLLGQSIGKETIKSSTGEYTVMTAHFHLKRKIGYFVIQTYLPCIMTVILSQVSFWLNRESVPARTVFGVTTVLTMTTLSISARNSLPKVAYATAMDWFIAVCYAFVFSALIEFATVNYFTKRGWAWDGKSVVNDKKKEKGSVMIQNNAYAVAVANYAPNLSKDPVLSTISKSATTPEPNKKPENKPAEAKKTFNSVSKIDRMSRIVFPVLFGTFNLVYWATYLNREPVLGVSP", "experiment": "Agonist activity at rat recombinant GABAA alpha-2-beta-3-gamma-2 receptor expressed in HEK293 cells assessed as normalization of GABA-induced current by whole cell patch-clamp technique", "how_it_was_run": "(§1)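 HEK293 cells transiently co-transfected (calcium phosphate) with rat αi, β3 and γ2S cDNAs plus EGFP marker; recorded 2 days later by whole-cell patch clamp in HEPES saline pH 7.35.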"}, "[2]": {"target": "Gamma-aminobutyric acid receptor subunit alpha-1 (Rattus norvegicus, UniProt P62813)", "sequence (P62813 whole entry)": "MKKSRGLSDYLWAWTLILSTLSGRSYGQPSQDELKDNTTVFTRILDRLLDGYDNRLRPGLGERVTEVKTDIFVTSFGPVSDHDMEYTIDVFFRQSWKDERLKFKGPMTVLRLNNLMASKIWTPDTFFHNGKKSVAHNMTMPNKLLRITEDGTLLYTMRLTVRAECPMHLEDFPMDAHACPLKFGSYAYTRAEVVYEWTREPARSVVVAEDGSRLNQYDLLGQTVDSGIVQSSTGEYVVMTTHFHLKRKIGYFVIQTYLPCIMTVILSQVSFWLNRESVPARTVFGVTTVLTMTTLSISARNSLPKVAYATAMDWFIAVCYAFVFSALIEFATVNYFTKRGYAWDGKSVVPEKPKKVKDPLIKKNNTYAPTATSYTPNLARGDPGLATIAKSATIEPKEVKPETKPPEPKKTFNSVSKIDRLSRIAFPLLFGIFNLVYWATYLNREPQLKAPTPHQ", "experiment": "Agonist activity at rat recombinant GABAA alpha-1-beta-3-gamma-2 receptor expressed in HEK293 cells assessed as normalization of GABA-induced current by whole cell patch-clamp technique", "how_it_was_run": "as §1"}},
  "note": "Structures can show the parent of a compound that is named as a salt.",
  "data": [
    {"smiles": "NCc1n[nH]c(=O)o1", "note": "[5-Aminomethyl-3H-[1,3,4]oxadiazol-2-one Hydrochloride]", "values": [
      {"measurement": "EC50", "setting": "[1]", "result": 182, "unit": "µM"},
      {"measurement": "EC50", "setting": "[2]", "result": 280, "unit": "µM"}
    ]}
  ]
}
